Activity calls are given as the source filed them. The calls are words filed in the database; no cut-off is given here.
Tests used:
[1] = molecular target: Replicase polyprotein 1ab (Severe acute respiratory syndrome coronavirus 2, UniProt P0DTD1); assay: Inhibition of N7-MTase activity of SARS-CoV-2 N-terminus hexahistidine tag nsp14 expressed in Escherichia coli C2566 using [3H]SAM as substrate incubated for 30 mins in presence of mGpppAC4 synthetic RNA by radioactive filter binding assay
[2] = molecular target: Replicase polyprotein 1ab (Severe acute respiratory syndrome coronavirus 2) (UniProt P0DTD1); assay: Inhibition of N7-MTase activity of SARS-CoV-2 N-terminus hexahistidine tag nsp14 expressed in Escherichia coli C2566 at 5 uM using [3H]SAM as substrate incubated for 30 mins in presence of mGpppAC4 synthetic RNA by filter binding assay relative to control
[3] = molecular target: Replicase polyprotein 1ab (Severe acute respiratory syndrome coronavirus 2) (UniProt P0DTD1); assay: Binding affinity to SARS-CoV-2 N-terminus hexahistidine tag nsp14 expressed in Escherichia coli C2566 assessed as change in melting temperature at 0.5 mM by SYPRO orange dye based thermal shift assay
Procedure, shortened: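 nsp14 (freshly purified, 5 μM, in 20 mM Hepes pH 7.5, 150 mM NaCl, ≤5% DMSO) incubated with compound from 500 μM down to 8.4 nM (3-fold serial dilution) plus Sypro Orange 0.00056×. Melt ramp 1 °C per minute, 25–95 °C. Tm from Boltzmann fit; ΔTm taken against DMSO control. Duplicates; Kd from inflection of ΔTm versus concentration.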

[4] = test system: Severe acute respiratory syndrome coronavirus 2; assay: Binding affinity to SARS-CoV N-terminus hexahistidine tag nsp14 expressed in Escherichia coli C2566 assessed as shift in melting temperature at >2 uM by SYPRO orange dye based thermal shift assay
[5] = Inhibition of N7-MTase activity of SARS-CoV N-terminus hexahistidine tag nsp14 expressed in Escherichia coli C2566 using [3H]SAM as substrate incubated for 30 mins in presence of mGpppAC4 synthetic RNA by radioactive filter binding assay; parameters: species or system Severe acute respiratory syndrome-related coronavirus
[6] = Inhibition of human RNA N7-MTase expressed in Escherichia coli measured using [3H]SAM as substrate incubated for 30 mins in presence of mGpppAC4 synthetic RNA by radioactive filter binding assay
[7] = Selectivity index, ratio of IC50 for human RNA N7-MTase to IC50 for SARS-CoV-2 nsp14 N7-MTase activity using [3H]SAM as substrate incubated for 30 mins in presence of mGpppAC4 synthetic RNA by radioactive filter binding assay
Homo sapiens = organism: Homo sapiens; assay: Inhibition of human RNA N7-MTase expressed in Escherichia coli measured upto 50 uM using [3H]SAM as substrate incubated for 30 mins in presence of mGpppAC4 synthetic RNA by radioactive filter binding assay; details: DDE = dose-dependent effect
[8] = molecular target: Replicase polyprotein 1ab (Severe acute respiratory syndrome coronavirus 2) (UniProt P0DTD1); assay: Inhibition of N7-MTase activity of SARS-CoV-2 N-terminus hexahistidine tag nsp14 expressed in Escherichia coli C2566 assessed as fold change using [3H]SAM as substrate incubated for 30 mins in presence of mGpppAC4 synthetic RNA by radioactive filter binding assay

Row | Structure (SMILES) | IC50 [1] [nM] | inhibition [2] [%] | also measured
1 | CCc1ccc(S(=O)(=O)NC[C@H]2O[C@@H](n3cnc4c(N)ncnc43)[C@H](O)[C@@H]2O)cc1[N+](=O)[O-] | 244 | 98 | –
2 | COc1ccc(S(=O)(=O)N(CCCCOC(C)=O)C[C@H]2O[C@@H](n3cnc4c(N)ncnc43)[C@H](O)[C@@H]2O)cc1[N+](=O)[O-] | 80 | 100 | –
3 | CCN(C[C@H]1O[C@@H](n2cnc3c(N)ncnc32)[C@H](O)[C@@H]1O)S(=O)(=O)c1ccc(Cl)c(Cl)c1 | 100 | 100 | –
4 | CCN(C[C@H]1O[C@@H](n2cnc3c(N)ncnc32)[C@H](O)[C@@H]1O)S(=O)(=O)c1ccc(C)c(Cl)c1 | 56 | 95 | ΔTm [3]: 11 °C; Activity [4]: Active
5 | Nc1ncnc2c1ncn2[C@@H]1O[C@H](CNS(=O)(=O)c2ccc(C(F)(F)F)cc2[N+](=O)[O-])[C@@H](O)[C@H]1O | 3500 | 60 | IC50 [5]: 3300 nM
6 | Nc1ncnc2c1ncn2[C@@H]1O[C@H](CNS(=O)(=O)c2cccc([N+](=O)[O-])c2)[C@@H](O)[C@H]1O | 3590 | 80 | –
7 | Nc1ncnc2c1ncn2[C@@H]1O[C@H](CNS(=O)(=O)c2ccc(Cl)c(Cl)c2)[C@@H](O)[C@H]1O | 482 | 87 | –
8 | CCN(C[C@H]1O[C@@H](n2cnc3c(N)ncnc32)[C@H](O)[C@@H]1O)S(=O)(=O)c1ccc(C)c([N+](=O)[O-])c1 | 38 | 100 | –
9 | Nc1ncnc2c1ncn2[C@@H]1O[C@H](CNS(=O)(=O)c2cccc(Cl)c2)[C@@H](O)[C@H]1O | – | 20 | –
10 | CCN(C[C@H]1O[C@@H](n2cnc3c(N)ncnc32)[C@H](O)[C@@H]1O)S(=O)(=O)c1ccc(OC)c(C#N)c1 | 19 | 100 | IC50 [6]: 52800 nM; Ratio IC50 [7]: > 2000; ΔTm [3]: 11 °C; inhibition (Homo sapiens): Dde; fold change (FC) [8]: 2000; Activity [4]: Active
11 | Nc1ncnc2c1ncn2[C@@H]1O[C@H](CNS(=O)(=O)c2cccc([N+](=O)[O-])c2Cl)[C@@H](O)[C@H]1O | 2100 | 75 | IC50 [5]: 1400 nM
12 | Cc1ccc(S(=O)(=O)NC[C@H]2O[C@@H](n3cnc4c(N)ncnc43)[C@H](O)[C@@H]2O)cc1[N+](=O)[O-] | 342 | 100 | –
13 | N#Cc1cccc(S(=O)(=O)NC[C@H]2O[C@@H](n3cnc4c(N)ncnc43)[C@H](O)[C@@H]2O)c1 | 5300 | 80 | –
14 | Cc1ccc(S(=O)(=O)NC[C@H]2O[C@@H](n3cnc4c(N)ncnc43)[C@H](O)[C@@H]2O)cc1Cl | 344 | 90 | –
15 | Nc1ncnc2c1ncn2[C@@H]1O[C@H](CNS(=O)(=O)c2ccc(F)c([N+](=O)[O-])c2)[C@@H](O)[C@H]1O | 4400 | 87 | –
16 | CCN(C[C@H]1O[C@@H](n2cnc3c(N)ncnc32)[C@H](O)[C@@H]1O)S(=O)(=O)c1ccc(Br)c([N+](=O)[O-])c1 | 80 | 100 | –
17 | N#Cc1cc(S(=O)(=O)NC[C@H]2O[C@@H](n3cnc4c(N)ncnc43)[C@H](O)[C@@H]2O)ccc1Cl | 1010 | 100 | –

Row | Structure (SMILES) | IC50 [1] [nM] | inhibition [2] [%] | also measured
18 | CCN(C[C@H]1O[C@@H](n2cnc3c(N)ncnc32)[C@H](O)[C@@H]1O)S(=O)(=O)c1ccc(OC)c([N+](=O)[O-])c1 | 44 | 100 | –
19 | COc1cc([N+](=O)[O-])ccc1S(=O)(=O)NC[C@H]1O[C@@H](n2cnc3c(N)ncnc32)[C@H](O)[C@@H]1O | 5100 | 77 | IC50 [5]: 25000 nM
20 | COc1ccc(S(=O)(=O)NC[C@H]2O[C@@H](n3cnc4c(N)ncnc43)[C@H](O)[C@@H]2O)cc1[N+](=O)[O-] | 146 | 90 | –
21 | COc1ccc(S(=O)(=O)NC[C@H]2O[C@@H](n3cnc4c(N)ncnc43)[C@H](O)[C@@H]2O)cc1C#N | 514 | 100 | –
22 | N#Cc1cc(S(=O)(=O)NC[C@H]2O[C@@H](n3cnc4c(N)ncnc43)[C@H](O)[C@@H]2O)ccc1F | 899 | 90 | –
23 | COc1ccc(S(=O)(=O)N(CCCCNc2cccc3ccccc23)C[C@H]2O[C@@H](n3cnc4c(N)ncnc43)[C@H](O)[C@@H]2O)cc1[N+](=O)[O-] | 30 | 100 | ΔTm [3]: 11 °C; Activity [4]: Active
24 | CCN(C[C@H]1O[C@@H](n2cnc3c(N)ncnc32)[C@H](O)[C@@H]1O)S(=O)(=O)c1ccc(C(F)(F)F)cc1[N+](=O)[O-] | 5000 | 84 | –
25 | Nc1ncnc2c1ncn2[C@@H]1O[C@H](CNS(=O)(=O)c2ccc(Cl)cc2)[C@@H](O)[C@H]1O | 13000 | 25 | –
26 | Nc1ncnc2c1ncn2[C@@H]1O[C@H](CNS(=O)(=O)c2ccc([N+](=O)[O-])cc2Cl)[C@@H](O)[C@H]1O | – | 21 | –
27 | Nc1ncnc2c1ncn2[C@@H]1O[C@H](CNS(=O)(=O)c2ccc([N+](=O)[O-])cc2)[C@@H](O)[C@H]1O | 14100 | 25 | IC50 [5]: 7600 nM
28 | COc1ccc(S(=O)(=O)NC[C@H]2O[C@@H](n3cnc4c(N)ncnc43)[C@H](O)[C@@H]2O)c([N+](=O)[O-])c1 | 1400 | 70 | IC50 [5]: 2600 nM
29 | CCN(C[C@H]1O[C@@H](n2cnc3c(N)ncnc32)[C@H](O)[C@@H]1O)S(=O)(=O)c1cccc(C#N)c1 | 960 | 65 | –
30 | Nc1ncnc2c1ncn2[C@@H]1O[C@H](CNS(=O)(=O)c2ccc(Br)c([N+](=O)[O-])c2)[C@@H](O)[C@H]1O | 2900 | 85 | –
31 | CCOC(=O)CCCCN(C[C@H]1O[C@@H](n2cnc3c(N)ncnc32)[C@H](O)[C@@H]1O)S(=O)(=O)c1ccc(OC)c([N+](=O)[O-])c1 | 114 | 100 | –
32 | CCN(C[C@H]1O[C@@H](n2cnc3c(N)ncnc32)[C@H](O)[C@@H]1O)S(=O)(=O)c1cccc([N+](=O)[O-])c1 | 516 | 75 | –
33 | CCN(C[C@H]1O[C@@H](n2cnc3c(N)ncnc32)[C@H](O)[C@@H]1O)S(=O)(=O)c1cccc(Cl)c1 | 442 | 65 | –

Source: ChEMBL document CHEMBL5154878, “Potent Inhibition of SARS-CoV-2 nsp14 N7-Methyltransferase by Sulfonamide-Based Bisubstrate Analogues” (J Med Chem, 2022)
